One block for each compound: values may come before it. Calls of active or inactive are those of the source. The rule behind the calls is not given here.
How the values were obtained:
[1] = Selectivity ratio of Ki for recombinant mouse 11beta-HSD1 expressed in HEK293 cell microsomes to Ki for recombinant cynomolgus monkey 11beta-HSD1 expressed in HEK293 cell microsomes
[2] = molecular target: T1, 11-beta-hydroxysteroid dehydrogenase type 2 (Rattus norvegicus) (UniProt P50233); assay: Inhibition of rat 11beta-HSD2 up to 20 uM
T1 sequence (whole entry): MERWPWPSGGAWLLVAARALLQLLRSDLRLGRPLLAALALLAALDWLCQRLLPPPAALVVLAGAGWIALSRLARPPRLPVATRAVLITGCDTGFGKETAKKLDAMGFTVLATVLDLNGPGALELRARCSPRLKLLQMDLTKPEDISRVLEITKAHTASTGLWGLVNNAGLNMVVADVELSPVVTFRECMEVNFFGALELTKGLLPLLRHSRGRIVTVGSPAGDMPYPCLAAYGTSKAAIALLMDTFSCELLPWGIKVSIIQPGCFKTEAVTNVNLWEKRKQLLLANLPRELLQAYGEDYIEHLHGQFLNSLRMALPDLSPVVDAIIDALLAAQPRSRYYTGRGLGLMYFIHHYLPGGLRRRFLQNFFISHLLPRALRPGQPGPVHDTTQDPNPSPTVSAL

[3] = molecular target: T2, 11-beta-hydroxysteroid dehydrogenase type 2 (Mus musculus) (UniProt P51661); assay: Inhibition of mouse 11beta-HSD2 up to 20 uM
T2 sequence (whole entry): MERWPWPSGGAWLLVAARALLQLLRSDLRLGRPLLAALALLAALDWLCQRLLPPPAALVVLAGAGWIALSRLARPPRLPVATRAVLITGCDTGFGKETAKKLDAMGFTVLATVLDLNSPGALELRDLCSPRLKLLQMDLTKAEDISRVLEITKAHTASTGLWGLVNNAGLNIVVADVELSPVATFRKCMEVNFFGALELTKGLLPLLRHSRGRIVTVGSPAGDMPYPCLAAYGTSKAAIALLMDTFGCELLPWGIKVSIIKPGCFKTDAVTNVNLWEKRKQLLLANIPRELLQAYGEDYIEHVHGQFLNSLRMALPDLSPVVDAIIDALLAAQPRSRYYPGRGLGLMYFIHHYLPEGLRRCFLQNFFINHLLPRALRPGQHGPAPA

Macaca fascicularis = species: Macaca fascicularis; assay: Inhibition of cynomolgus monkey 11beta-HSD2 up to 20 uM
[4] = molecular target: T3, 11-beta-hydroxysteroid dehydrogenase type 2 (Homo sapiens) (UniProt P80365); assay: Inhibition of recombinant human 11beta-HSD2 expressed in cells up to 30 uM using […] as substrate by LC-MS analysis; type: cell-based
T3 sequence (whole entry): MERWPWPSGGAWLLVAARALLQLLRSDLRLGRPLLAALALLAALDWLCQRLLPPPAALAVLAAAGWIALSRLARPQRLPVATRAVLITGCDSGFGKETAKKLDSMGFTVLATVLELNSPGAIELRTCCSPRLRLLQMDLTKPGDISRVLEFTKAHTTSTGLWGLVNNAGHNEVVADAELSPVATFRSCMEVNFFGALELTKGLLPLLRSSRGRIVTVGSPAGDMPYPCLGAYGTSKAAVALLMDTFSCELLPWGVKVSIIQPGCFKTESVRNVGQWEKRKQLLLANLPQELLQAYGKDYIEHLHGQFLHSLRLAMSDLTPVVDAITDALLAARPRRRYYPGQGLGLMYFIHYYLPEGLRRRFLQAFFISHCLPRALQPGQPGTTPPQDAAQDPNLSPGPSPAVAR

[5] = Genotoxicity in Escherichia coli by SOS chromotest; type: toxicity
Mus musculus [6] = assay: In-vivo inhibition of 11beta-HSD1 in po dosed diet induced obese mouse assessed as reduction in conversion of dehydrocorticosterone to corticosterone pretreated for 30 to 60 mins followed by dehydrocorticosterone addition and measured after 30 to 120 mins by enzyme immunosorbent assay; type: functional
[7] = Toxicity in cynomolgus monkey assessed as emesis up to 100 mg/kg, po administered as single dose; type: organism-based, Macaca fascicularis; details: in vivo
[8] = Toxicity in mouse up to 100 mg/kg, po administered as single dose; type: organism-based; details: in vivo
[9] = molecular target: T4, Nuclear receptor subfamily 1 group I member 2 (Homo sapiens, UniProt O75469); assay: Activation of PXR (unknown origin); type: ADME
T4 sequence (O75469 whole entry): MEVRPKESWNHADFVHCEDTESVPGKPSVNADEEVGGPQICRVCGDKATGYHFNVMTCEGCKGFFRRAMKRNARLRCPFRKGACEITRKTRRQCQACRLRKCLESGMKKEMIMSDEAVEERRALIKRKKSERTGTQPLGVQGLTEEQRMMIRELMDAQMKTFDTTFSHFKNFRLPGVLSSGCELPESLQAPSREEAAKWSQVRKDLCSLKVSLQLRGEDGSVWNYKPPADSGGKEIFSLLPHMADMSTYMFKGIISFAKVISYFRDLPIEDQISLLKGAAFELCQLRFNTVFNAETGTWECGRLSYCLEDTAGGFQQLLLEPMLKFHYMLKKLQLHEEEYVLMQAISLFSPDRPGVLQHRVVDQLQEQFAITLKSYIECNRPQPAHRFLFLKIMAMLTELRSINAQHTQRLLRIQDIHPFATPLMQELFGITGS

[10] = Ratio of drug level in adipose tissue to plasma in diet induced obese mouse administered via oral gavage; type: ADME; details: adipose tissue and plasma
[11] = Total plasma clearance in cynomolgus monkey at 1 mg/kg, iv by LC-MS/MS analysis; type: ADME, organism-based, Macaca fascicularis
Cynomolgus monkey = assay: In-vivo inhibition of 11beta-HSD1 in po cynomolgus monkey assessed as reduction in conversion of dehydrocorticosterone to corticosterone pretreated for 30 to 60 mins followed by dehydrocorticosterone addition and measured after 30 to 120 mins by enzyme immunosorbent assay; type: functional; details: Macaca fascicularis
hERG (KCNH2) [12] = molecular target: T5, hERG (KCNH2) (Homo sapiens, UniProt Q12809); assay: Inhibition of human ERG at 30 uM by whole-cell patch clamp method relative to control
[13] = Inhibition of recombinant cynomolgus monkey 11beta-HSD1 expressed in HEK293 cell microsomes using [3H]cortisone as substrate after 4 hrs by homogeneous immuno-radiometric scintillation proximity assay; parameters: species or system Macaca fascicularis
[14] = Stability in rat microsomes assessed as parent compound remaining after 30 mins; type: ADME, Microsome; details: read-out: Stability
Mus musculus [15] = assay: Selectivity ratio of ED50 for inhibition of 11beta-HSD1 in po dosed diet induced obese mouse to ED50 for ex vivo inhibition of 11beta-HSD1 in diet induced obese mouse adipose tissue administered via oral gavage; type: functional
Cytochrome P450 1A2 = molecular target: T6, Cytochrome P450 1A2 (Homo sapiens, UniProt P05177); assay: Inhibition of human CYP1A2; type: ADME
T6 sequence (P05177 whole entry): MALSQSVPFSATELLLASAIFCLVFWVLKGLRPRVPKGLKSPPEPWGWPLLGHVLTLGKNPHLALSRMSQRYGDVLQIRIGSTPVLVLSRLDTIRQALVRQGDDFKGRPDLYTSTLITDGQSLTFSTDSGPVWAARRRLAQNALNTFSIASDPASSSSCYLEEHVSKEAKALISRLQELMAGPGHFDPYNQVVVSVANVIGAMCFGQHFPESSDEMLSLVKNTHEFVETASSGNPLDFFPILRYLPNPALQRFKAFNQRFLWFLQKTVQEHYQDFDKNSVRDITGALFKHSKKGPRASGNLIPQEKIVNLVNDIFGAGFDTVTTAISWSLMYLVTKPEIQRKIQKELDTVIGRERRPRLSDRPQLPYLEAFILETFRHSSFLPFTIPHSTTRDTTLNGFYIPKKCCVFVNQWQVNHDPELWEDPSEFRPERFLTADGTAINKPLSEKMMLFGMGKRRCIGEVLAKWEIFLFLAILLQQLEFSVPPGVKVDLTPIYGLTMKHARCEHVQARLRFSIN

[16] = Efflux ratio of permeability from basolateral to apical side over apical to basolateral side in human Caco2 cells at 3 uM; details: caco-2, 3 µM
Mus musculus [17] = assay: Ex vivo inhibition of 11beta-HSD1 in diet induced obese mouse adipose tissue assessed as reduction in conversion of dehydrocorticosterone to corticosterone administered via oral gavage pretreated for 3 hrs followed by dehydrocorticosterone addition by LC-MS analysis; type: functional
[18] = Stability in mouse microsomes assessed as parent compound remaining after 30 mins; type: ADME, Microsome; details: read-out: Stability
[19] = Volume of distribution at steady state in cynomolgus monkey at 1 mg/kg, iv by LC-MS/MS analysis; type: ADME, organism-based, Macaca fascicularis; details: in vivo, read-out: Vdss
Cytochrome P450 2D6 = Cytochrome P450 2D6 (Homo sapiens, UniProt P10635); assay: Inhibition of human CYP2D6; type: ADME
Cytochrome P450 2C9 = Cytochrome P450 2C9 (Homo sapiens, UniProt P11712); assay: Inhibition of human CYP2C9; type: ADME
[20] = Oral bioavailability in Balb/C mouse at 10 mg/kg by LC-MS/MS analysis; type: ADME, organism-based; details: in vivo
Outline: (§1)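 Given orally as a homogenized suspension, to mouse and to cynomolgus monkey.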

[21] = Stability in cynomolgus monkey microsomes assessed as parent compound remaining after 30 mins; type: ADME, Macaca fascicularis, Microsome; details: read-out: Stability
[22] = Stability in human microsomes assessed as parent compound remaining after 30 mins; type: ADME, Microsome; details: read-out: Stability
Cytochrome P450 3A4 = Cytochrome P450 3A4 (Homo sapiens, UniProt P08684); assay: Inhibition of human CYP3A4; type: ADME
[23] = Oral bioavailability in cynomolgus monkey at 1.47 mg/kg by LC-MS/MS analysis; type: ADME, organism-based, Macaca fascicularis; details: in vivo; outline: as §1
[24] = Ratio of drug level in liver to plasma in diet induced obese mouse administered via oral gavage; type: ADME; details: liver and plasma
[25] = Permeability of the compound by PAMPA; type: ADME; details: read-out: permeability
[26] = molecular target: 11-beta-hydroxysteroid dehydrogenase 1 (Homo sapiens, UniProt P28845); assay: Inhibition of recombinant human 11beta-HSD1 expressed in HEK293 cell microsomes using [3H]cortisone as substrate after 4 hrs by homogeneous immuno-radiometric scintillation proximity assay; type: cell-based
[27] = Selectivity ratio of ED50 for inhibition of 11beta-HSD1 in po dosed diet induced obese mouse to ED50 for inhibition of 11beta-HSD1 in po cynomolgus monkey; type: functional
[28] = Protein binding in mouse plasma; type: ADME, cell-free; details: read-out: PPB (converted)
[29] = Volume of distribution at steady state in Balb/C mouse at 5 mg/kg, iv by LC-MS/MS analysis; type: ADME, organism-based; details: in vivo, read-out: Vdss
[30] = molecular target: 11-beta-hydroxysteroid dehydrogenase 1 (Mus musculus, UniProt P50172); assay: Inhibition of recombinant mouse 11beta-HSD1 expressed in HEK293 cell microsomes using [3H]cortisone as substrate after 4 hrs by homogeneous immuno-radiometric scintillation proximity assay
[31] = Protein binding in cynomolgus monkey plasma; type: ADME, cell-free, Macaca fascicularis; details: read-out: PPB (converted)
Cytochrome P450 2C19 = Cytochrome P450 2C19 (Homo sapiens, UniProt P33261); assay: Inhibition of human CYP2C19; type: ADME
[32] = Protein binding in human plasma; type: ADME, cell-free; details: read-out: PPB (converted)
hERG (KCNH2) [33] = molecular target: T5, hERG (KCNH2); assay: Inhibition of human ERG at 10 uM by whole-cell patch clamp method relative to control
[34] = Genotoxicity in Salmonella typhimurium by Ames test; type: toxicity; details: salmonella enterica subsp. enterica serovar typhimurium
[35] = Total plasma clearance in Balb/C mouse at 5 mg/kg, iv by LC-MS/MS analysis; type: ADME, organism-based
[36] = Aqueous solubility of the compound at pH 1 using crystalline sample; type: physicochemical
[37] = Aqueous solubility of the compound at pH 6.5 using crystalline sample; type: physicochemical
[38] = Stability of the compound at 50 degC measured after 12 weeks using crystalline solid sample; type: physicochemical; details: 2016 h
[39] = Stability of the compound in hydrolytic solution; type: physicochemical
[40] = Stability of the compound under high intensity light/UV light measured after 12 weeks using crystalline solid sample; type: physicochemical; details: 2016 h
[41] = Stability of the compound in aqueous buffer at pH 1.1 to pH 7.4 at 40 degC measured after 1 week; type: physicochemical; details: pH 1.1, 168 h
[42] = Stability of the compound in solid state; type: physicochemical
[43] = Stability of the compound in oxidative solution; type: physicochemical

Sequence of 11-beta-hydroxysteroid dehydrogenase 1 (Mus musculus, UniProt P50172) (P50172 whole entry): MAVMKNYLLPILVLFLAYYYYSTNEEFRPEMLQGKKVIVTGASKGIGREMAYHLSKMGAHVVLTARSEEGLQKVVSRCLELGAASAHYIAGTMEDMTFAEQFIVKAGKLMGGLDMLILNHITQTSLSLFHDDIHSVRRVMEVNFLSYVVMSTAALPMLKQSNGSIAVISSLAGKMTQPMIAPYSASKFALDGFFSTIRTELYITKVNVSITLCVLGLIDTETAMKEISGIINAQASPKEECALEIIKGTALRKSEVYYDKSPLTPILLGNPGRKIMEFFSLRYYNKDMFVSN
T5 sequence (Q12809 whole entry): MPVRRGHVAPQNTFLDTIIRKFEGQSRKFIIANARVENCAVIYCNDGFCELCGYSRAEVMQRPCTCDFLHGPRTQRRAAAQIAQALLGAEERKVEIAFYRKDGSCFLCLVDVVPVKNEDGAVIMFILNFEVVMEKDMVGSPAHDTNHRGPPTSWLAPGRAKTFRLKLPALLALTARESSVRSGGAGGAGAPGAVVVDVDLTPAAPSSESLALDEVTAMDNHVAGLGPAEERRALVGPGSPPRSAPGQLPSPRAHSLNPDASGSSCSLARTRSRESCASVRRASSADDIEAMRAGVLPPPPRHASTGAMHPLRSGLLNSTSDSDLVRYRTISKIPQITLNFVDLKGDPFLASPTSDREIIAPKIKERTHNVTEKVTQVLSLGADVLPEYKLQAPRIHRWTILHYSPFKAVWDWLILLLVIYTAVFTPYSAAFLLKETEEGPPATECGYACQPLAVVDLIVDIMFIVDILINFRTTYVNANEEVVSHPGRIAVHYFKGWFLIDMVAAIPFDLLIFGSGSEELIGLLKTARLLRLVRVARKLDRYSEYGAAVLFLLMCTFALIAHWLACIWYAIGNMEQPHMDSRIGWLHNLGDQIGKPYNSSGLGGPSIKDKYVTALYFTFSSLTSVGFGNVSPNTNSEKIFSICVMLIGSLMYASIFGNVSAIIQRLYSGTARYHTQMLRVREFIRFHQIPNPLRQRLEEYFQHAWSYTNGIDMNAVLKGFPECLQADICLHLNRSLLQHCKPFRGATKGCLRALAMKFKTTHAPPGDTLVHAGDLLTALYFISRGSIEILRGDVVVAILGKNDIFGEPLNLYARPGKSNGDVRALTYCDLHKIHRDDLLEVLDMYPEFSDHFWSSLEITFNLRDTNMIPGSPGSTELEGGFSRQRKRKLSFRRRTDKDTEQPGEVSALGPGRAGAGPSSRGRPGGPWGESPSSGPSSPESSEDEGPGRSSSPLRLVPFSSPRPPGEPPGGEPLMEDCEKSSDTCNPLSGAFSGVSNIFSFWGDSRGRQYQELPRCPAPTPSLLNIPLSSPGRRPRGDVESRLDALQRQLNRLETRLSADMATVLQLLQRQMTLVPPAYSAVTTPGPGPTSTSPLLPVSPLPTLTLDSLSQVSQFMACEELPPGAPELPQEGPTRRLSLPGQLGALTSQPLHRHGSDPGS
Sequence of Cytochrome P450 2C19 (P33261 whole entry): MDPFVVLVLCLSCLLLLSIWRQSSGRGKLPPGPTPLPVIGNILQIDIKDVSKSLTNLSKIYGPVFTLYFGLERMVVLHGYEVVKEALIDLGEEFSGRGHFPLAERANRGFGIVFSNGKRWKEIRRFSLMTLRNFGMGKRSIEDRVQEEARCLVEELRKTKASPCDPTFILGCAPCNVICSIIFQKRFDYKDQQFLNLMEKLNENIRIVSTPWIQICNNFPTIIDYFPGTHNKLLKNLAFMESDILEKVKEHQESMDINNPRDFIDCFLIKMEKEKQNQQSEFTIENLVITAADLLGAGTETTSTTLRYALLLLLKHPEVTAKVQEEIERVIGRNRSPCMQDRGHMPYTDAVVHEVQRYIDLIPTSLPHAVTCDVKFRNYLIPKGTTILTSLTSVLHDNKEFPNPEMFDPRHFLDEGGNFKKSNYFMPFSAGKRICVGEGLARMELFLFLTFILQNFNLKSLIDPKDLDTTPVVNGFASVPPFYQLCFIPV
Sequence of Cytochrome P450 3A4 (P08684 whole entry): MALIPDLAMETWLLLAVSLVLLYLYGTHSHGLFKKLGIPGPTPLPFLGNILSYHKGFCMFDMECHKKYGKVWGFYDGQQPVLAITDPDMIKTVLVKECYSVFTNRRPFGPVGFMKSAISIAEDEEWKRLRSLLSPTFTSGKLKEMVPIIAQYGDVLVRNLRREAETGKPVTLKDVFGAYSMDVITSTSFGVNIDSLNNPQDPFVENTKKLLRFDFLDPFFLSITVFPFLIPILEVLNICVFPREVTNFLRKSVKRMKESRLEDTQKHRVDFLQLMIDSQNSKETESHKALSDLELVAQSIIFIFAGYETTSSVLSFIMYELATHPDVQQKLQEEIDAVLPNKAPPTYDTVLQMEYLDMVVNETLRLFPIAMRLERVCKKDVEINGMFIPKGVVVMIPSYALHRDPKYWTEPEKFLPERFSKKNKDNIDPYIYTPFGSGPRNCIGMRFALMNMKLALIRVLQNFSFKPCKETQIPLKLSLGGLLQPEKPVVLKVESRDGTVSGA
Sequence of Cytochrome P450 2C9 (P11712 whole entry): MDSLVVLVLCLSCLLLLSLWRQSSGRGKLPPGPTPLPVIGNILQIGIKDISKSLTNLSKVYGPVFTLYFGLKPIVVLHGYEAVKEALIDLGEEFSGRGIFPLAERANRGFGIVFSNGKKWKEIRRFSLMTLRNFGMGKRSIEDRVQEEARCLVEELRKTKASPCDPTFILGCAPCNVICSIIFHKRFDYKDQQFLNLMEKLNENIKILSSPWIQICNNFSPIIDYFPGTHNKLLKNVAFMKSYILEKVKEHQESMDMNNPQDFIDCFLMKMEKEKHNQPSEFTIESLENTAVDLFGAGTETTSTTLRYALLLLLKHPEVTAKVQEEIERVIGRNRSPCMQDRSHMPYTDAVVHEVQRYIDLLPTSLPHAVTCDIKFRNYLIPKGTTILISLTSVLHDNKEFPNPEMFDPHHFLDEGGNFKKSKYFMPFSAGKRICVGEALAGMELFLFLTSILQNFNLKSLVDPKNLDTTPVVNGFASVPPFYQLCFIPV
Sequence of 11-beta-hydroxysteroid dehydrogenase 1 (Homo sapiens, UniProt P28845) (P28845 whole entry): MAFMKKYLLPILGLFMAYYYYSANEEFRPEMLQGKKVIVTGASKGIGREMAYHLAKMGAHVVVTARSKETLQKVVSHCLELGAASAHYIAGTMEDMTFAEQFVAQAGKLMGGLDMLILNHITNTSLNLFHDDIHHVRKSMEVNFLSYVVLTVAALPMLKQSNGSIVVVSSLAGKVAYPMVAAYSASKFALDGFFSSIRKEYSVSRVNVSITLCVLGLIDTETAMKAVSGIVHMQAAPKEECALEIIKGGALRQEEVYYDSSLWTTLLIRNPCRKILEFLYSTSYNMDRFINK
Sequence of Cytochrome P450 2D6 (P10635 whole entry): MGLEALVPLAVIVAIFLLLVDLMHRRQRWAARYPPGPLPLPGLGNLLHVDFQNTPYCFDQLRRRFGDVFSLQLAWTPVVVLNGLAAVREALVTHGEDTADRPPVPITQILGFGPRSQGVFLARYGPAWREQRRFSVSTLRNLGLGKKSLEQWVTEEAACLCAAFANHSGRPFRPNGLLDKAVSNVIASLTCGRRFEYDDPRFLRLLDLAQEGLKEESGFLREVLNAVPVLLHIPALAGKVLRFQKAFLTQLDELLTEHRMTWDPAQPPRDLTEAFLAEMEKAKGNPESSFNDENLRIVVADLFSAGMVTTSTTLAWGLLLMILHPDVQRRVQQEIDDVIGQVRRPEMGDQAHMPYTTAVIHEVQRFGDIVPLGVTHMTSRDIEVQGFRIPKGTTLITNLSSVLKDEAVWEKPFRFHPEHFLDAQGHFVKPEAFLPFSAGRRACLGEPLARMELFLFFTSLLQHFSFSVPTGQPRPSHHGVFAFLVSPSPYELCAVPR

Ratio Ki [1]: 55
inhibition [2]: inactive
inhibition [3]: inactive
inhibition (Macaca fascicularis): inactive
inhibition [4]: inactive
Compound: CC(C)(O)c1cccn2c(C3(c4ccc(Cl)cc4)CC3)nnc12

EC50 [9]: > 50 µM
Kp [10]: 2.5
clearance [11]: 1.2 mL/min/kg
remaining at 0.5 h [14]: 96 to 100%
IC50 (Cytochrome P450 1A2): > 30 µM
Ratio [16]: < 2
remaining at 0.5 h [18]: 96 to 100%
Vd [19]: 2.3 L/kg
IC50 (Cytochrome P450 2D6): > 30 µM
IC50 (Cytochrome P450 2C9): > 30 µM
bioavailability [20]: 44%
remaining at 0.5 h [21]: 96 to 100%
remaining at 0.5 h [22]: 96 to 100%
IC50 (Cytochrome P450 3A4): > 30 µM
bioavailability [23]: 100%
Kp [24]: 3.5
Papp [25]: > 50 ×10⁻⁶ cm/s
Ki [26]: 0.9 nM
fraction unbound [28]: 0.13
Vd [29]: 1.2 L/kg
IC50 [30]: 600 nM
Ki [30]: 380 nM
fraction unbound [31]: 0.16
IC50 (Cytochrome P450 2C19): > 30 µM
fraction unbound [32]: 0.15
clearance [35]: 2.3 mL/min/kg
Compound: CC(C)(O)c1cccn2c(C3(c4ccc(Cl)cc4)CC3)nnc12 [BMS-823778 FREE BASE]
Activity [5]: Non-Toxic
ED50 (Mus musculus [6]): 34 mg/kg
Activity [7]: Toxic
Activity [8]: Non-Toxic
ED50 (Cynomolgus monkey): 0.6 mg/kg
inhibition at 30 µM (hERG (KCNH2) [12]): 31.2%
Ki [13]: 7 nM
Ratio ED50 (Mus musculus [15]): 6.5
ED50 (Mus musculus [17]): 5.2 mg/kg
Ratio ED50 [27]: 57
inhibition at 10 µM (hERG (KCNH2) [33]): 19.8%
Activity [34]: Non-Toxic

solubility thermodynamic [36]: 220 mg/mL
solubility thermodynamic [37]: 500 µg/mL
Stability [38]: Stable
Stability [39]: Stable
Stability [40]: Stable
Stability [41]: Stable
Stability [42]: Stable
Stability [43]: Stable
Compound: CC(C)(O)c1cccn2c(C3(c4ccc(Cl)cc4)CC3)nnc12.Cl [BMS-823778]
